Converted amounts (≈) assume the structure as drawn.
Key:
DMS-114 = assay: Cytotoxicity against human DMS114 cells after 72 hrs by SRB assay; type: functional; conditions: DMS-114, 72 h
OVCAR-3 = assay: Cytotoxicity against human OVCAR3 cells after 72 hrs by SRB assay; type: functional; conditions: OVCAR-3, 72 h
MKN-7 = assay: Cytotoxicity against human MKN7 cells after 72 hrs by SRB assay; type: functional; conditions: MKN-7, 72 h
BALB/3T3 = assay: Cytotoxicity against mouse BALB/3T3 cells after 72 hrs by SRB assay; type: cell-based; conditions: BALB/3T3, 72 h
In short: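 Adherent cells grown at 37 °C and 5% CO2. A549 and HCT116 were in RPMI 1640/OptiMEM (50:50) with 5% FBS; BALB/3T3 in Dulbecco medium with 10% FBS and pyruvate. Seeded at 1×10^4/well 24 h before dosing, then 72 h at 10–0.01 µg/mL final. Fixed with cold 50% TCA, stained with 0.4% SRB, dye extracted in 10 mM Tris, read at 540 nm.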

St-4 = assay: Cytotoxicity against human St-4 cells after 72 hrs by SRB assay; type: functional; conditions: St-4, 72 h
SF-539 = assay: Cytotoxicity against human SF539 cells after 72 hrs by SRB assay; type: functional; conditions: SF-539, 72 h
[1] = Cytotoxicity against human HBC4 cells after 72 hrs by SRB assay; type: functional; conditions: HBC4, 72 h
[2] = Cytotoxicity against human RXF631L cells after 72 hrs by SRB assay; type: functional; conditions: RXF 631, 72 h
[3] = Cytotoxicity against human HBC5 cells after 72 hrs by SRB assay; type: functional; conditions: HBC5, 72 h
NCI-H460 = assay: Cytotoxicity against human NCI-H460 cells after 72 hrs by SRB assay; type: functional; conditions: NCI-H460, 72 h
HT-29 = assay: Cytotoxicity against human HT-29 cells after 72 hrs by SRB assay; type: functional; conditions: HT-29, 72 h
L6 = assay: Cytotoxicity against rat L6 cells after 70 hrs by alamar blue assay; conditions: L6, 70 h
LOX IMVI = assay: Cytotoxicity against human LOXIMVI cells after 72 hrs by SRB assay; type: functional
MKN-45 = assay: Cytotoxicity against human MKN45 cells after 72 hrs by SRB assay; type: functional; conditions: MKN-45, 72 h
Plasmodium falciparum = assay: Antimalarial activity against erythrocytic stage of Plasmodium falciparum NF54 infected in RBC after 48 hrs by [3H]-hypoxanthine incorporation assay; type: functional, organism-based
[4] = read-out: LC50 (the source's name)
[5] = read-out: pLC50 (the source's name) (converted)

Question: With COc1ccc(C2O[C@]34CC(c5cccc(Cl)c5)OC(=O)C3=C[C@@]2(C)OO4)cc1 (some centres undefined) as the molecule, how does the TGI (DMS-114) read?
Answer: 36 µM

Question: What about the GI50 (DMS-114; read-out: GI50) of the same molecule?
Answer: 14 µM

Question: And the CC50 (DMS-114; [4])?
Answer: 92 µM

Question: What about the GI50 (DMS-114; read-out: pGI50 (converted)) of the same molecule?
Answer: 4.47 µM

Question: What about the CC50 (DMS-114; [5]) of the same molecule?
Answer: 95.5 µM

Question: What about the TGI (OVCAR-3) of the same molecule?
Answer: 10 µM

Question: What about the GI50 (OVCAR-3; read-out: GI50) of the same molecule?
Answer: 3.4 µM

Question: And the CC50 (OVCAR-3; [4])?
Answer: 42 µM

Question: What about the GI50 (OVCAR-3; read-out: pGI50 (converted)) of the same molecule?
Answer: 2.45 µM

Question: What about the CC50 (OVCAR-3; [5]) of the same molecule?
Answer: 12.6 µM

Question: And the TGI (MKN-7)?
Answer: 31 µM

Question: What about the GI50 (MKN-7; read-out: GI50) of the same molecule?
Answer: 10 µM

Question: And the CC50 (MKN-7; [4])?
Answer: 97 µM

Question: What about the GI50 (MKN-7; read-out: pGI50 (converted)) of the same molecule?
Answer: 3.47 µM

Question: And the CC50 (MKN-7; [5])?
Answer: 89.1 µM

Question: What about the IC50 (BALB/3T3) of the same molecule?
Answer: 8.97 µM

Question: And the TGI (St-4)?
Answer: 47 µM

Question: What about the GI50 (St-4; read-out: GI50) of the same molecule?
Answer: 19 µM

Question: And the CC50 (St-4; [4])?
Answer: 100 µM

Question: And the GI50 (St-4; read-out: pGI50 (converted))?
Answer: 17.8 µM

Question: And the CC50 (St-4; read-out: pLC50 (converted))?
Answer: > 100 µM

Question: And the TGI (SF-539)?
Answer: 23 µM

Question: And the GI50 (SF-539; read-out: GI50)?
Answer: 8.4 µM

Question: What about the CC50 (SF-539; [4]) of the same molecule?
Answer: 55 µM

Question: What about the GI50 (SF-539; read-out: pGI50 (converted)) of the same molecule?
Answer: 2.75 µM

Question: And the CC50 (SF-539; [5])?
Answer: 13.5 µM

Question: And the TGI [1]?
Answer: 24 µM

Question: And the GI50 ([1]; read-out: GI50)?
Answer: 11 µM

Question: And the CC50 [1, 4]?
Answer: 54 µM

Question: And the GI50 ([1]; read-out: pGI50 (converted))?
Answer: 3.72 µM

Question: And the CC50 [1, 5]?
Answer: 38 µM

Question: What about the TGI [2] of the same molecule?
Answer: 30 µM

Question: What about the GI50 ([2]; read-out: GI50) of the same molecule?
Answer: 16 µM

Question: And the CC50 [2, 4]?
Answer: 56 µM

Question: What about the GI50 ([2]; read-out: pGI50 (converted)) of the same molecule?
Answer: 16.6 µM

Question: What about the CC50 [2, 5] of the same molecule?
Answer: 58.9 µM

Question: What about the TGI [3] of the same molecule?
Answer: 8 µM

Question: And the GI50 ([3]; read-out: GI50)?
Answer: 2.4 µM

Question: What about the CC50 [3, 4] of the same molecule?
Answer: 44 µM

Question: And the GI50 ([3]; read-out: pGI50 (converted))?
Answer: 1.95 µM

Question: What about the CC50 [3, 5] of the same molecule?
Answer: 8.71 µM

Question: And the TGI (NCI-H460)?
Answer: 38 µM

Question: What about the GI50 (NCI-H460; read-out: GI50) of the same molecule?
Answer: 19 µM

Question: And the CC50 (NCI-H460; [4])?
Answer: 77 µM

Question: What about the GI50 (NCI-H460; read-out: pGI50 (converted)) of the same molecule?
Answer: 20 µM

Question: And the CC50 (NCI-H460; [5])?
Answer: 81.3 µM

Question: And the TGI (HT-29)?
Answer: 48 µM

Question: What about the GI50 (HT-29; read-out: GI50) of the same molecule?
Answer: 15 µM

Question: And the CC50 (HT-29; [4])?
Answer: 100 µM

Question: What about the GI50 (HT-29; read-out: pGI50 (converted)) of the same molecule?
Answer: 5.25 µM

Question: And the CC50 (HT-29; read-out: pLC50 (converted))?
Answer: > 100 µM

Question: What about the IC50 (L6) of the same molecule?
Answer: 0.46 µg/mL (≈ 1.11 µM)

Question: And the TGI (LOX IMVI)?
Answer: 12 µM

Question: And the GI50 (LOX IMVI; read-out: GI50)?
Answer: 3.1 µM

Question: And the CC50 (LOX IMVI; [4])?
Answer: 60 µM

Question: And the GI50 (LOX IMVI; read-out: pGI50 (converted))?
Answer: 2.04 µM

Question: What about the CC50 (LOX IMVI; [5]) of the same molecule?
Answer: 7.59 µM

Question: And the TGI (MKN-45)?
Answer: 31 µM

Question: What about the GI50 (MKN-45; read-out: GI50) of the same molecule?
Answer: 14 µM

Question: And the CC50 (MKN-45; [4])?
Answer: 68 µM

Question: What about the GI50 (MKN-45; read-out: pGI50 (converted)) of the same molecule?
Answer: 15.5 µM

Question: And the CC50 (MKN-45; [5])?
Answer: 57.5 µM

Question: What about the IC50 (Plasmodium falciparum) of the same molecule?
Answer: 1.38 µg/mL (≈ 3.33 µM)

Question: Which results are given for COc1ccc(C2O[C@]34CC(c5cccc(OC)c5)OC(=O)C3=C[C@@]2(C)OO4)cc1 (some centres undefined)?
Answer: TGI (DMS-114): 20 µM; GI50 (DMS-114; read-out: GI50): 4.4 µM; CC50 (DMS-114; [4]): 95 µM; TGI (OVCAR-3): 5.1 µM; GI50 (OVCAR-3; read-out: GI50): 2.4 µM; CC50 (OVCAR-3; [4]): 13 µM; TGI (MKN-7): 14 µM; GI50 (MKN-7; read-out: GI50): 3.4 µM; CC50 (MKN-7; [4]): 90 µM; TGI (St-4): 45 µM; GI50 (St-4; read-out: GI50): 18 µM; CC50 (St-4; [4]): 100 µM; TGI (SF-539): 5.4 µM; GI50 (SF-539; read-out: GI50): 2.8 µM; CC50 (SF-539; [4]): 14 µM; TGI [1]: 13 µM; GI50 ([1]; read-out: GI50): 3.7 µM; CC50 [1, 4]: 38 µM; TGI [2]: 31 µM; GI50 ([2]; read-out: GI50): 17 µM; CC50 [2, 4]: 59 µM; TGI [3]: 4.1 µM; GI50 ([3]; read-out: GI50): 1.9 µM; CC50 [3, 4]: 8.8 µM; TGI (NCI-H460): 41 µM; GI50 (NCI-H460; read-out: GI50): 20 µM; CC50 (NCI-H460; [4]): 82 µM; TGI (HT-29): 27 µM; GI50 (HT-29; read-out: GI50): 5.2 µM; CC50 (HT-29; [4]): 100 µM; TGI (LOX IMVI): 9 µM; GI50 (LOX IMVI; read-out: GI50): 1 µM; CC50 (LOX IMVI; [4]): 7.5 µM; TGI (MKN-45): 30 µM; GI50 (MKN-45; read-out: GI50): 16 µM; CC50 (MKN-45; [4]): 57 µM
